# Source: PubChem (Broad Institute)
# This is a sample that favours compounds with a hit; in the whole collection about 0.92% have one here.
# RAD54 inh – inhibitors of human RAD54 branch migration. Q92698. RAD54 Holliday junction branch migration, FAM/BHQ fluorescence. inhibition, % at 10.4 µM. 360,000 compounds, 0.14% hits. AID 602329;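 active = mean normalized replicate activity at least 40 and at least half of replicates scoring 40 or more; inconclusive = only one of the two criteria met; inactive = mean below 40 and under half of replicates reaching 40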;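 note: 0% = median of neutral control wells and 100% = median of positive control wells; inhibitors cause a drop in the FAM fluorescence signal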
# Target sequence (Q92698 whole entry, looked up): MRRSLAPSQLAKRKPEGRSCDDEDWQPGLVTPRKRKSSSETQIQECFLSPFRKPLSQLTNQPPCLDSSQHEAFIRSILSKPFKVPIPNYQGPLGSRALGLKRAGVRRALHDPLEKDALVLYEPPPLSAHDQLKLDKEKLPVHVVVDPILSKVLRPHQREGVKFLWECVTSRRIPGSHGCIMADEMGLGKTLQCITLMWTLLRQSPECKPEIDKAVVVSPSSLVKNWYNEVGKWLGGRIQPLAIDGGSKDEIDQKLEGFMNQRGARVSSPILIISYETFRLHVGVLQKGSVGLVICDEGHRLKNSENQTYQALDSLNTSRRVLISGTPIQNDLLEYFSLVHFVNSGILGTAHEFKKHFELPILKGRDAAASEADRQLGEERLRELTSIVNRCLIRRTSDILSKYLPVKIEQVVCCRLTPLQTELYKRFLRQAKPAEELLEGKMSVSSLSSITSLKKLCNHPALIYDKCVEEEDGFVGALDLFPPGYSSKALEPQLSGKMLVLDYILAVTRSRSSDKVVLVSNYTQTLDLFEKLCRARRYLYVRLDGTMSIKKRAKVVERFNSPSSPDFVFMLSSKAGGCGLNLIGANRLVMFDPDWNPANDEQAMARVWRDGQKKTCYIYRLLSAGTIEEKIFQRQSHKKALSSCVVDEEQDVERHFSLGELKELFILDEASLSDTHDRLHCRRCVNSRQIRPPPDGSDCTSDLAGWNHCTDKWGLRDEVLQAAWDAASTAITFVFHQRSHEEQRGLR
# Glyco luc inh – blocks N-linked glycosylation in D54 reporter cells; reporter increase, % at 12.5 µM; 360,000 compounds, 0.23% hits; D54 ERlucT glycosylation luciferase reporter, 24 h; percent of 100 nM tunicamycin response;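 active = mean luciferase reporter signal, scaled so untreated is 0 and the glycosylation-blocking control 100, at or above a set limit in every replicate; inconclusive = mean reaches the limit but not every replicate does; inactive = mean below the limit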;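 note: luciferase carries N-glycosylation sites so blocking glycosylation raises the light; 0% = median of neutral control wells and 100% = median of 100 nM tunicamycin wells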
# RAD52 anneal inh – blocks human RAD52 DNA annealing. recombinant RAD52 DNA annealing, FRET fluorescence. 360,000 compounds, 0.46% hits. inhibition, % at 18.7 µM;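 active = every replicate showing at least 50% inhibition; inconclusive = mean inhibition at least 50% but not in every replicate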
# FN deposition inh – fibronectin deposition inhibition. inhibition, % at 12.6 µM. AH1F fibroblasts, Alexa488-fibronectin deposition fluorescence, overnight. AID 743247. 350,000 compounds, 0.086% hits;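 active = mean inhibition across replicates of 30% or more, regardless of how many single replicates reach that level; inconclusive = mean under 30% yet at least half of replicates reach 30%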;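 note: positive control wells lacked labelled fibronectin entirely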
#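 Schedule: 1 h cell adhesion before compound, then overnight fibronectin incubation; test system: AH1F fibroblast monolayer depositing Alexa488-labelled fibronectin into matrix; quantity: 10000 AH1F cells per well; probe or stimulus: fluorescent fibronectin at 24 nM final; signal: fluorescence, ex 485 nm, em 525 nm; evaluation: percent inhibition as loss of matrix-bound fibronectin fluorescence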
# AF4-AF9 inh – inhibitors of human MLL-AF4/AF9 interaction; P42568; AlphaScreen, biotin-AF4 peptide binding to FLAG-AF9; inhibition, % at 10 µM; 350,000 compounds, 0.47% hits; AID 651704;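 active = every replicate reaching a set inhibition limit, whatever the replicate mean, cut at about 25% in these data; inconclusive = mean inhibition reaches that limit but some replicates miss it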;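 note: 0% = plate neutral control median and 100% = total signal loss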
# Active calls of the source: *; ? = inconclusive; nt = no result given.
SMILES,RAD54 inh,Glyco luc inh,RAD52 anneal inh,FN deposition inh,AF4-AF9 inh
Cc1ccc(O)c(-c2cc(-c3cccc(Br)c3)n[nH]2)c1,4.9,3.8,-9.3,36.8*,0.3
CC(C)CCNc1nc(-c2ccco2)c2c(c1C#N)CCCC2,2.8,0.6,nt,nt,nt
Cc1noc(C)c1NC(=O)N[C@@H]1C=C[C@H](CC(=O)NCc2ccc(Cl)c(Cl)c2)O[C@@H]1CO,nt,nt,3.7,-18.9,-2.8
CCN1CCN(CCNC(=O)c2ccc(/C=C3\Sc4ccccc4N(Cc4ccccc4F)C3=O)cc2)CC1,nt,-5.5,84.7*,7.8,20.6
O=c1ccn([C@@H]2O[C@H](CNCc3c(OCc4ccccc4F)ccc4ccccc34)[C@@H](O)[C@H]2O)c(=O)[nH]1,18.5,-1.3,7.6,1.1,2.6
CN1CCN(C(=O)C[C@@H]2C[C@@H]3c4cc(NC(=O)NC5CCCCC5)ccc4O[C@@H]3[C@@H](CO)O2)CC1,10.4,nt,7.6,3.8,-0.2
COc1cccc(CNC(=O)C[C@H]2CC[C@@H](NC(=O)C3CCOCC3)[C@@H](CO)O2)c1,-1.1,nt,-2.3,4.0,0.6
NC1=C(Cl)C(=O)c2ccc(S(N)(=O)=O)cc2C1=O,2.0,-19.9,25.1,31.4*,1.6
CCc1nnc(NC(=O)/C=C/c2ccco2)s1,nt,15.2,-35.4,-4.4,2.7
COc1cc(Br)cc(/C=N/NC(=O)Cc2ccccc2)c1O,nt,-2.6,-2.8,-0.2,79.3*
COc1cccc(C(NC(C)=O)c2nc(-c3ccc(F)cc3OC)cs2)c1 (centres undefined),-3.3,49.8*,-2.6,3.6,-4.1
COCCn1c(=N)c(C(=O)NCCc2ccc(OC)cc2)cc2c(=O)n3cccc(C)c3nc21,nt,1.6,nt,nt,nt
CN1c2ccc(-c3cccc(C#N)c3)cc2[C@H]2[C@H](CCN2S(=O)(=O)c2ccccc2)[C@H]1CO,-6.8,nt,-22.5,-11.2,-0.2
C[C@H]1CN([C@@H](C)CO)C(=O)c2cccc(NS(=O)(=O)c3cn(C)cn3)c2O[C@H]1CN(C)Cc1ccc(-c2ccccc2)cc1,5.7,nt,-3.6,nt,1.8
CN(C)Cc1cn(CC[C@@H]2CC[C@@H](NC(=O)Nc3ccc4c(c3)OCO4)[C@@H](CO)O2)nn1,6.1,nt,3.6,1.3,-1.4
CC1CCN(C(C(=O)Nc2ccc3c(c2)OCO3)c2ccccc2)CC1 (centres undefined),4.5,-0.1,-2.4,-8.1,51.5*
Cc1cc(NC(c2cccnc2)c2ccc3cccnc3c2O)no1 (centres undefined),4.3,-9.8,nt,nt,nt
Cc1cccn2c(=O)c3cc(C(=O)NCCN4CCOCC4)c(=N)n(Cc4ccc(F)cc4)c3nc12,37.5,-19.7,44.0,-4.1,-0.7
CNC[C@@H](CC1CCCCC1)NC[C@H](CC(C)C)NCCc1cccc(C(F)(F)F)c1,27.7,-21.8,13.4,62.2*,15.2
Cc1noc(C)c1NC(=O)N(C)C[C@H]1Oc2ccc(NC(=O)Nc3ccc4c(c3)OCO4)cc2CC(=O)N([C@H](C)CO)C[C@H]1C,-2.2,nt,2.1,-4.4,-12.4
O=C(C[C@@H]1C[C@H]2c3cc(NC(=O)C4CCOCC4)ccc3O[C@H]2[C@H](CO)O1)NC1CCCCC1,2.1,nt,-15.8,5.4,-4.0
Cc1noc(C)c1NC(=O)Nc1ccc2c(c1)C(=O)N([C@@H](C)CO)C[C@H](C)[C@@H](CN(C)C(=O)NC(C)C)O2,3.3,nt,3.7,-0.5,-1.1
C[C@@H]1CN([C@@H](C)CO)C(=O)c2cc(N(C)C)ccc2O[C@H]1CN(C)Cc1ccc(-c2ccccc2)cc1,-11.0,nt,7.0,nt,34.3*
CC=Cc1ccc2n(c1=O)C[C@@H]1[C@@H](CO)[C@H](C(=O)NCc3ccc4c(c3)OCO4)[C@H]2N1C(=O)COC (mixture of isomers),-7.9,nt,1.1,8.3,-2.8
CCc1cccc(CC)c1NC(=S)NCCc1c(C)[nH]c2ccc(C)cc12,8.6,-9.2,-32.7,-3.5,1.6
SMILES,RAD54 inh,Glyco luc inh,RAD52 anneal inh,FN deposition inh,AF4-AF9 inh
CN(C)Cc1c(O)ccc2ccccc12,nt,-1.3,-9.6,2.1,31.4*
CC(=O)Oc1cc2c3c(c1)/C(=C1/SC(=S)NC1=O)C(=O)N3C(C)(C)C=C2C,nt,1.0,-6.0,-9.1,30.1*
C[C@@H]1CN([C@H](C)CO)C(=O)c2c(c3ccccc3n2C)-c2ccccc2CO[C@@H]1CN(C)Cc1ccc2c(c1)OCCN2C,nt,nt,45.2,-1.1,49.8*
C[C@@H]1CN([C@@H](C)CO)C(=O)c2cc(/C=C/c3ccccc3)cnc2O[C@H]1CN(C)Cc1ccccc1F,3.3,nt,2.1,nt,28.2*
CCOc1cc(/C=C/c2cccc[n+]2C)ccc1OCC(=O)Nc1ccc(C)cc1,14.1,3.5,-5.3,7.6,4.8
O=C(N/N=C/c1sc(N2CCOCC2)nc1-c1ccccc1)c1ccc(O)cc1,nt,23.9,-21.6,14.7,17.8
CN(C)CC#Cc1ccc([C@H]2[C@@H](CO)N3CCCCN(C(=O)Nc4ccccc4F)C[C@H]23)cc1,-3.9,nt,70.1*,nt,1.6
CC(=O)N1CCN(c2ccc(NC(=O)c3ccc([N+](=O)[O-])o3)cc2Cl)CC1,-0.6,-18.4,4.2,16.6,0.5
COc1ccc(N=C2S/C(=C\c3ccc(OCC(=O)O)cc3)C(=O)N2CCc2c[nH]c3ccccc23)cc1,nt,-2.7,-26.3,nt,35.3*
Cc1ccc(NC(=S)N(CCCN2CCCC2)Cc2cccn2Cc2ccc(Cl)cc2)cc1Cl,-3.6,-1.2,-3.8,0.6,?
O=C(N/N=C\c1ccc(CNS(=O)(=O)c2ccc(Cl)cc2)o1)C(=O)Nc1ccc(Oc2ccccc2)cc1,nt,51.8*,nt,nt,nt
O=C(C[C@H]1C=C[C@H](NS(=O)(=O)c2ccc(F)cc2)[C@H](CO)O1)NCc1ccccc1F,nt,nt,3.8,nt,-3.1
CCc1cn([C@H]2C[C@H](O)[C@@H](CO)O2)c(=O)[nH]c1=O,4.4,0.2,1.4,-1.7,1.2
Cc1ccc(-n2c(-c3ccc(Br)cc3)c[n+]3c2CCc2ccc4cccnc4c2-3)cc1,88.1*,40.0*,nt,-4.1,nt
COc1ccc2[nH]c3c(c2c1)CCN1C(=O)C(CC(=O)NCCCN(C)C)C[C@H](C(=O)N2CCCCC2)[C@@]31CCc1ccccc1 (some centres undefined),8.2,-1.4,24.4,37.1*,14.0
Nc1ccc(-c2nc3ccccc3[nH]2)cc1,38.0,0.7,-29.8,-11.3,-0.3
CN1CCN(CCC=C2c3ccccc3Sc3ccc(S(=O)(=O)N(C)C)cc32)CC1,2.2,-0.2,48.6,-4.8,16.5
CC(C)C[C@@H]1CN=C(N)N1C[C@@H]1CCCN1C[C@H](C)N1C[C@@H](Cc2ccccc2)N(CCc2ccc(Cl)c(Cl)c2)C1=N,14.6,-1.0,nt,nt,nt
CC(C)NC(=O)Nc1ccc2c(c1)C(=O)N([C@@H](C)CO)C[C@H](C)[C@@H](CN(C)C)OCCCC[C@H](C)O2,3.7,nt,-15.9,3.2,-1.3
CN1CCN(C(=O)C[C@H]2C=C[C@@H](NC(=O)Cc3ccccn3)[C@H](CO)O2)CC1,-5.7,nt,-3.2,-7.7,-6.3
CCc1cccc(C)c1NC(=S)NCCc1c(C)[nH]c2ccc(C)cc12,-13.0,-3.9,-17.2,3.4,44.3*
CC(C)c1ccc(N2C(=O)C(Cl)=C(N3CCOCC3)C2=O)cc1,nt,1.6,-25.3,2.4,37.9*
